Measured values reported in ChEMBL document CHEMBL1137710, “Synthesis and in vitro antitumor activity of new quinoxaline derivatives” (2009).

Tests used:
Format in all cases: functional
SF-268 = assay: Anticancer activity against human SF268 cells assessed as cell growth at 100 uM after 48 hrs by sulforhodamine B assay; settings: SF-268, 48 h, read-out: Activity
MCF7 = assay: Anticancer activity against human MCF7 cells assessed as cell growth at 100 uM after 48 hrs by sulforhodamine B assay; settings: MCF7, 48 h, read-out: Activity
[1] = Growth inhibition of human […] cells after 48 hrs by sulforhodamine B assay
How it was run: (§1)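 NCI 60-human-tumor-cell-line panel, with compounds tested over a 5-log dose range. Values are taken from dose-response curves as log10 molar concentrations: GI50 is 50% net growth inhibition, TGI is total growth inhibition, and LC50 is 50% net cell death.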

[2] = Growth inhibition of human Hs 578T cells after 48 hrs by sulforhodamine B assay; how it was run: as §1
MDA-MB-231 = assay: Growth inhibition of human MDA-MB-231 cells after 48 hrs by sulforhodamine B assay; settings: MDA-MB-231, 48 h; how it was run: as §1
786-0 = assay: Growth inhibition of human 786-0 cells after 48 hrs by sulforhodamine B assay; settings: 786-0, 48 h; how it was run: as §1
RXF 393 = assay: Growth inhibition of human RXF393 cells after 48 hrs by sulforhodamine B assay; settings: RXF 393, 48 h; how it was run: as §1
DU-145 = assay: Growth inhibition of human DU145 cells after 48 hrs by sulforhodamine B assay; settings: DU-145, 48 h; how it was run: as §1
COLO 205 = assay: Growth inhibition of human COLO205 cells after 48 hrs by sulforhodamine B assay; settings: COLO 205, 48 h; how it was run: as §1
CAKI-1 = assay: Growth inhibition of human Caki1 cells after 48 hrs by sulforhodamine B assay; settings: CAKI-1, 48 h; how it was run: as §1
SW-620 = assay: Growth inhibition of human SW620 cells after 48 hrs by sulforhodamine B assay; settings: SW-620, 48 h
How it was run: (§2)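 Run in the NCI 60-human-tumour-cell-line panel, tested over a 5-log dose range. Dose–response curves gave three values per cell line, each as a log10 molar concentration: GI50 (50% inhibition of net cell growth), TGI (total inhibition of net growth) and LC50 (50% net cell death). The mean graph midpoint is the arithmetic mean over all lines, with insensitive lines entered at the highest concentration tested.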

LOX IMVI = assay: Growth inhibition of human LOXIMVI cells after 48 hrs by sulforhodamine B assay; how it was run: as §1
NCI/ADR-RES = assay: Growth inhibition of human NCI/ADR-RES cells after 48 hrs by sulforhodamine B assay; how it was run: as §1
MDA-MB-435 = assay: Growth inhibition of human MDA-MB-435 cells after 48 hrs by sulforhodamine B assay; settings: MDA-MB-435, 48 h; how it was run: as §1
PC-3 = assay: Growth inhibition of human PC3 cells after 48 hrs by sulforhodamine B assay; settings: PC-3, 48 h; how it was run: as §1
OVCAR-8 = assay: Growth inhibition of human OVCAR8 cells after 48 hrs by sulforhodamine B assay; settings: OVCAR-8, 48 h; how it was run: as §1
SNB-19 = assay: Growth inhibition of human SNB19 cells after 48 hrs by sulforhodamine B assay; settings: SNB-19, 48 h; how it was run: as §2
NCI-H23 = assay: Growth inhibition of human NCI-H23 cells after 48 hrs by sulforhodamine B assay; settings: NCI-H23, 48 h; how it was run: as §1
A549 = assay: Growth inhibition of human A549 cells after 48 hrs by sulforhodamine B assay; settings: A549, 48 h; how it was run: as §1
KM12 = assay: Growth inhibition of human KM12 cells after 48 hrs by sulforhodamine B assay; settings: KM12, 48 h; how it was run: as §1
M14 = assay: Growth inhibition of human M14 cells after 48 hrs by sulforhodamine B assay; settings: M14, 48 h; how it was run: as §1
SF-295 = assay: Growth inhibition of human SF295 cells after 48 hrs by sulforhodamine B assay; settings: SF-295, 48 h; how it was run: as §1
NCI-H460 = assay: Growth inhibition of human NCI-H460 cells after 48 hrs by sulforhodamine B assay; settings: NCI-H460, 48 h; how it was run: as §1
SR = assay: Growth inhibition of human SR cells after 48 hrs by sulforhodamine B assay; how it was run: as §2
U-251 = assay: Growth inhibition of human U251 cells after 48 hrs by sulforhodamine B assay; settings: U-251, 48 h; how it was run: as §2
SK-OV-3 = assay: Growth inhibition of human SKOV3 cells after 48 hrs by sulforhodamine B assay; settings: SK-OV-3, 48 h; how it was run: as §1
OVCAR-5 = assay: Growth inhibition of human OVCAR5 cells after 48 hrs by sulforhodamine B assay; settings: OVCAR-5, 48 h; how it was run: as §1
TK-10 = assay: Growth inhibition of human TK10 cells after 48 hrs by sulforhodamine B assay; settings: TK-10, 48 h; how it was run: as §2
[3] = read-out: pLC50 (the source's name) (converted)

## COc1ccc(CNc2nc3cc(N)cc(N)c3nc2-c2ccccc2)cc1OC
SF-268
  growth at 100 µM: 47%
MCF7
  growth at 100 µM: 0%
[1]
  GI50: 2.14 µM
  LC50: > 100 µM
[1]; read-out: pTGI (converted)
  TGI: 7.24 µM
[2]
  GI50: 33.9 µM
[2]; [3]
  CC50: > 100 µM
[2]; read-out: pTGI (converted)
  TGI: > 100 µM
MDA-MB-231
  GI50: 11.2 µM
MDA-MB-231; [3]
  CC50: 79.4 µM
MDA-MB-231; read-out: pTGI (converted)
  TGI: 29.5 µM
786-0
  GI50: 15.5 µM
786-0; [3]
  CC50: 75.9 µM
786-0; read-out: pTGI (converted)
  TGI: 34.7 µM
RXF 393
  GI50: 19.1 µM
RXF 393; [3]
  CC50: > 100 µM
RXF 393; read-out: pTGI (converted)
  TGI: > 100 µM
DU-145
  GI50: 0.46 µM
DU-145; [3]
  CC50: > 100 µM
DU-145; read-out: pTGI (converted)
  TGI: 87.1 µM
COLO 205
  GI50: 7.94 µM
  LC50 (50% net cell kill): > 100 µM
COLO 205; read-out: pTGI (converted)
  TGI: > 100 µM
CAKI-1
  GI50: 11.2 µM
CAKI-1; [3]
  CC50: 53.7 µM
CAKI-1; read-out: pTGI (converted)
  TGI: 24.5 µM
SW-620
  GI50: 5.25 µM
SW-620; [3]
  CC50: > 100 µM
SW-620; read-out: pTGI (converted)
  TGI: > 100 µM
LOX IMVI
  GI50: 3.09 µM
  LC50: > 100 µM
LOX IMVI; read-out: pTGI (converted)
  TGI: 14.1 µM
NCI/ADR-RES
  GI50: 17.8 µM
NCI/ADR-RES; [3]
  CC50: > 100 µM
NCI/ADR-RES; read-out: pTGI (converted)
  TGI: 66.1 µM
MDA-MB-435
  GI50: 1.95 µM
MDA-MB-435; [3]
  CC50: 8.51 µM
MDA-MB-435; read-out: pTGI (converted)
  TGI: 4.07 µM
PC-3
  GI50: 8.32 µM
PC-3; [3]
  CC50: 83.2 µM
PC-3; read-out: pTGI (converted)
  TGI: 27.5 µM
OVCAR-8
  GI50: 6.76 µM
OVCAR-8; [3]
  CC50: > 100 µM
OVCAR-8; read-out: pTGI (converted)
  TGI: 33.9 µM
SNB-19
  GI50: 25.7 µM
  LC50: > 100 µM
SNB-19; read-out: pTGI (converted)
  TGI: > 100 µM
NCI-H23
  GI50: 17 µM
  LC50 (50% net cell kill concentration): 91.2 µM
NCI-H23; read-out: pTGI (converted)
  TGI: 39.8 µM
A549
  GI50: 20.9 µM
  LC50: > 100 µM
A549; read-out: pTGI (converted)
  TGI: 50.1 µM
KM12
  GI50: 13.2 µM
  LC50 (50% net cell kill): 72.4 µM
KM12; read-out: pTGI (converted)
  TGI: 30.9 µM
M14
  GI50: 4.27 µM
M14; [3]
  CC50: 33.9 µM
M14; read-out: pTGI (converted)
  TGI: 7.76 µM
SF-295
  GI50: 13.2 µM
  LC50 (50% net cell kill): 58.9 µM
SF-295; read-out: pTGI (converted)
  TGI: 28.2 µM
NCI-H460
  GI50: 24 µM
  LC50 (50% net cell kill): > 100 µM
NCI-H460; read-out: pTGI (converted)
  TGI: 91.2 µM
SR
  GI50: 3.31 µM
  LC50 (concentration giving 50% net cell death): > 100 µM
SR; read-out: pTGI (converted)
  TGI: 18.2 µM
U-251
  GI50: 17 µM
  LC50 (50% net cell kill): 89.1 µM
U-251; read-out: pTGI (converted)
  TGI: 38.9 µM
SK-OV-3
  GI50: 21.9 µM
SK-OV-3; [3]
  CC50: > 100 µM
SK-OV-3; read-out: pTGI (converted)
  TGI: 46.8 µM
OVCAR-5
  GI50: 20.9 µM
OVCAR-5; [3]
  CC50: 81.3 µM
OVCAR-5; read-out: pTGI (converted)
  TGI: 41.7 µM
TK-10
  GI50: 16.6 µM
TK-10; [3]
  CC50: 64.6 µM
TK-10; read-out: pTGI (converted)
  TGI: 32.4 µM
